# Source: ChEMBL document CHEMBL1121860, “Characterization of alpha-adrenoceptor populations. Quantitative relationships between cardiovascular effects initiated at central and peripheral alpha-adrenoceptors” (J Med Chem, 1981)
# How the values were obtained:
# [1] = Partition coefficient (logD7.4); format: physicochemical; conditions: octanol/water, pH 7.4
# In short: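 Octanol against 0.1 M phosphate buffer at pH 7.4 and 37 °C. Drug at about 10^-4 M in octanol-saturated buffer was shaken for 1 h with buffer-saturated octanol, then left standing 6 h. Buffer-phase drug was measured by UV at λmax before and after partitioning, with GLC or potentiometric titration used for some compounds. Apparent P' is the mean of six partition experiments.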
# [2] = molecular target: T1, Adrenergic receptor alpha (Rattus norvegicus) (UniProt P15823+P23944+P43140+P22086+P19328+P22909); test: Central hypotensive activity in anesthetized normotensive rats.; format: functional
# In short: (§1)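 Male normotensive Wistar rats (190-220 g), pentobarbitone sodium 75 mg/kg ip, ventilated, ~37 °C; iv jugular dosing, one single dose per rat, randomized; carotid arterial pressure after ≥20 min equilibration with heparin; rats with MAP <100 or >150 mmHg excluded. Maximal MAP fall as % of preinjection; pC25 = log reciprocal dose (μmol/kg) for 25% fall, from log dose-response curves; points mean of 5-6 experiments.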
# [3] = molecular target: T1, Adrenergic receptor alpha (Rattus norvegicus); test: Peripheral hypertensive activity in pithed normotensive rats.; format: functional
# In short: (§2)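 Normotensive rats under hexobarbitone sodium 150 mg/kg ip, pithed via orbit, ventilated, ~37 °C, heparinized; after 20 min equilibration, single iv jugular doses in random order, 3-4 per rat with recovery between; carotid MAP rise (mmHg). pC60 = log reciprocal dose (μmol/kg) raising MAP by 60 mmHg, from log dose-response curves; points mean of 5-6 experiments.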
# [4] = molecular target: T1, Adrenergic receptor alpha (Rattus norvegicus); test: Tested for central hypotensive activity in anesthetized normotensive rats at alpha adrenoceptor expressed as 25% decrease in mean arterial pressure; in short: as §1
# [5] = molecular target: T1, Adrenergic receptor alpha (Rattus norvegicus); test: Tested for peripheral hypertensive activity in pithed normotensive rats at alpha adrenoceptor expressed as increase in mean arterial pressure by 60 mmHg; in short: as §2
smiles,measurement,setting,value
c1ccc2c(c1)CCCC2C1=NCCN1 (stereo not given) [TETRAHYDROZOLINE],logD,[1],-0.9
same,pC25,[2],-0.16
same,pC60,[3],0.9
Clc1cccc(Cl)c1N=C1NCCN1 [CLONIDINE],logD,[1],0.85
CCN1CCc2nc(N)oc2CC1 [AZEPEXOLE],logD,[1],0.05
same,pC25,[2],-0.14
same,pC60,[3],-0.41
CC(Oc1c(Cl)cccc1Cl)C1=NCCN1 (stereo not given) [LOFEXIDINE],logD,[1],0.73
same,pC25,[2],2.09
same,pC60,[3],1.99
Clc1cccc(Cl)c1/C=N/NC1=NCCN1,logD,[1],2.12
same,pC25,[2],0.63
same,pC60,[3],0.23
Clc1cccc(Cl)c1CC1=NCCN1,logD,[1],-0.53
same,pC25,[2],0.68
same,pC60,[3],1.17
FC(F)(F)c1cc(Br)cc(Br)c1NC1=NCCN1,logD,[1],2.8
same,pC60,[3],-0.26
Cc1cccc(C)c1NC1=NCCCS1,pC25,[2],0.62
same,pC60,[3],-0.02
C=CCN1CCc2nc(N)sc2CC1 [TALIPEXOLE],logD,[1],1.09
same,pC25,[2],1.43
same,pC60,[3],0.69
Cc1cc(C(C)(C)C)cc(C)c1CC1=NCCN1 [XYLOMETAZOLINE],logD,[1],0.4
same,pC25,[2],0.26
same,pC60,[3],1.12
c1cc2c(c(NC3=NCCN3)c1)CCCC2 [TRAMAZOLINE],logD,[1],-0.62
same,pC25,[2],0.55
same,pC60,[3],1.8
Clc1cccc(Cl)c1SC1=NCCN1,logD,[1],1.36
same,pC25,[2],0.88
same,pC60,[3],1.24
Cc1cccc(C)c1N=C1NCCCS1 [XYLAZINE],logD,[1],1.34
Clc1cccc(Cl)c1N=C1NCCCN1,logD,[1],-0.34
CC[C@H]1CCC[C@@H](C)[C@@H]1NC1=NCCO1,logD,[1],1.39
same,pC25,[4],2.32
same,pC60,[5],2.11
Brc1cc(Br)c(N=C2NCCN2)c(Br)c1,logD,[1],2.51
same,pC60,[3],0.65
Clc1cccc(Cl)c1C1=CN2CCN=C2S1,logD,[1],2.02
same,pC25,[2],2.77
same,pC60,[3],2.4
Cc1cccc(C)c1/N=C1/NCCO1,logD,[1],1.28
same,pC25,[4],1.96
same,pC60,[5],1.51
Clc1cc(Br)cc(Cl)c1N=C1NCCN1,logD,[1],2.31
same,pC25,[2],0.84
same,pC60,[3],1.22
Clc1cccc(Cl)c1NC1=NCCCN1,pC60,[3],-0.79
c1ccc2c(CC3=NCCN3)cccc2c1 [NAPHAZOLINE],logD,[1],-0.52
same,pC25,[2],0.95
same,pC60,[3],1.83
Clc1cccc(Cl)c1NC1=NCCN1,pC25,[2],2.04
same,pC60,[3],1.78
Cc1csc(Cl)c1NC1=NCCN1 [TIAMENIDINE],logD,[1],-0.17
same,pC25,[2],0.69
same,pC60,[3],1.2
Brc1c(NC2=NCCN2)ccc2nccnc12 [BRIMONIDINE],logD,[1],0.31
same,pC25,[2],1.55
same,pC60,[3],1.56
